This is an account of results in ChEMBL document CHEMBL1145585, “Discovery of novel 4-amino-6-arylaminopyrimidine-5-carbaldehyde oximes as dual inhibitors of EGFR and ErbB-2 protein tyrosine kinases” (Bioorg Med Chem Lett, 2008).

What all share (format): ADME, organism-based
Data set [1] can be described thus: Cmax in Sprague-Dawley rat at 10 mg/kg, po. The conditions noted are these: in vivo. More on the design: dose 10 mg/kg, route oral. An outline of the steps:
(§1)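 Sprague–Dawley rats were dosed 2 mg/kg iv in 10% solutol in D5W and 10 mg/kg po in 0.5% hydroxypropyl methylcellulose. Plasma levels were followed to derive the pharmacokinetic parameters.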

Data set [2] can be described thus: Bioavailability in Sprague-Dawley rat at 2 mg/kg, iv and 10 mg/kg, po. The settings on record: in vivo. An outline of the steps:
as §1

A short description of data set [3]: Half life in Sprague-Dawley rat at 10 mg/kg, po. Also on record: dose 10 mg/kg, route oral. The settings on record: in vivo. An outline of the steps: as §1
Data set [4] is described as follows: AUC in Sprague-Dawley rat at 10 mg/kg, po. Also on record: dose 10 mg/kg, route oral. The settings on record: plasma. An outline of the steps:
as §1

A short description of data set [5]: Clearance in Sprague-Dawley rat at 2 mg/kg, iv and 10 mg/kg, po. The settings on record: in vivo. An outline of the steps:
as §1

Data set [6] in a line: Tmax in Sprague-Dawley rat at 10 mg/kg, po. More on the design: dose 10 mg/kg, route oral. The settings on record: in vivo. An outline of the steps: as §1
Data set [7] is described as follows: Volume of distribution at steady state in Sprague-Dawley rat at 2 mg/kg, iv and 10 mg/kg, po. The settings on record: in vivo, read-out: Vdss. An outline of the steps:
as §1

For `CO/N=C/c1c(N)ncnc1Nc1ccc(OCc2ccccc2)c(Cl)c1`, the peak concentration (Cmax) (usually the maximum level reached in the sampled fluid or tissue) in data set [1] was 5.7 µM. The bioavailability (as a rule, the share of a dose that reaches the circulation, judged against a reference dose that is usually intravenous) in data set [2] stood at 15%. Moreover, in data set [3], the half-life (commonly how long it takes for the measured level to halve) is 8.4 h. Also, the AUC (commonly the area under the concentration-time curve, a measure of exposure) in data set [4] was determined as 19.3 µM·h. The compound further came in with a clearance in data set [5] of 3.56 mL/min/kg. Also, the Tmax – broadly, the time at which the peak concentration occurs – in data set [6] amounted to 0.63 h. Further, the Vd in data set [7] was 0.17 L/kg.
